Assay outcomes (PubChem)
A selection: hits, their analogues and other compounds. The true share with any hit is near 5.2%.
ZTA counter: counter-screen for EBNA-1 inhibitors: inhibitors of Epstein-Barr virus ZTA. P03206. 0.15% of 320,000 active. ZTA-DNA binding, fluorescence polarization. inhibition, % at 11 µM; in the data active = inhibition above about 33%
Target sequence (P03206 whole entry, looked up): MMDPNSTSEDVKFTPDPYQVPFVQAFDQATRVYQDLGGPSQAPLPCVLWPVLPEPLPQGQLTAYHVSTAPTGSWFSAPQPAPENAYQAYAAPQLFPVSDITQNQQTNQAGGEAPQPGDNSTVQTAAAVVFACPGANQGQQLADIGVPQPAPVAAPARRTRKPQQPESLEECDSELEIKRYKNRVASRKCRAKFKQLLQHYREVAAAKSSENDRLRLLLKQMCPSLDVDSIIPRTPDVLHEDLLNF
M18AAP inhibitor: PfM18AAP enzyme inhibition | recombinant PfM18AAP, H-Glu-NHMec fluorogenic cleavage | inhibition, % at 7.35 µM | 1.2% of 290,000 active | AID 1822;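 active = inhibition above the campaign mean inhibition over all tested compounds plus 3 SD, cut at about 28% in these data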
EBNA-1 inh: blocks EBNA-1 binding to DNA. inhibition, % at 14.8 µM. 0.34% of 300,000 active. EBNA-1 DNA binding, fluorescence polarization; in the data active = inhibition above about 28%
NS3 helicase inh: blocks Hepatitis C virus NS3 helicase unwinding. NS3 helicase DNA unwinding, Cy5 molecular beacon fluorescence. AID 1800. inhibition, % at 10.9 µM. 0.56% of 290,000 active;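 active = inhibition above the mean of all tested compounds plus 3 SD, set per campaign, cut at about 35% in these data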
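System: NS3 helicase fragment of HCV / Schedule: 1 h at 25 °C / Control set: DMSO alone as 0% and 110 µM thioflavine S as 100% / Reagent: Cy5/quencher beacon DNA duplex and ATP to start / Technique: Cy5 fluorescence / Replication: singlicate / Evaluation: % inhibition of end-to-start signal ratio versus controls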
ALR inh: human ALR oxidase inhibition via reduced H2O2 | P55789 | purified ALR, DTT oxidation, H2O2 HRP-luminol luminescence | inhibition, % (test concentration not listed) | 3.8% of 290,000 active | AID 485317;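 active = mean replicate inhibition above about 79%, with every replicate also reaching it, limit read from the data; inconclusive = only one of the two criteria met; inactive = mean below limit and not every replicate reaching it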
Target sequence (P55789 whole entry, looked up): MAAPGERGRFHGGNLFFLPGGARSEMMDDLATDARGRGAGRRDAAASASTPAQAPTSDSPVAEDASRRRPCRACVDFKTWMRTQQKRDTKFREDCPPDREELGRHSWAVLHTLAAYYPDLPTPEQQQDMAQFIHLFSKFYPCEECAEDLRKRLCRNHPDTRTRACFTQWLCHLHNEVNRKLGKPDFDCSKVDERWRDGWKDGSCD
core dimer inh: blocks dimerization of HCV core protein; AID 1899; inhibition, % at 5 µM; TR-FRET GST/Flag-core106 dimerization, 1536-well; 0.33% of 300,000 active;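 active = inhibition above the mean of all tested compounds plus 3 SD, set per screening campaign, cut at about 45% in these data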
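test system = GST/Flag-tagged HCV core106 proteins | probe or stimulus = Eu donor and XL665 acceptor anti-tag antibodies | times = compound-protein-antibody incubation 4 h at 22.5 °C | signal = TR-FRET, excitation 340 nm, emission 617 and 671 nm | measure = percent inhibition of core106 dimerization signal | controls = wells lacking GST-core106 and wells with excess unlabelled core106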
Large screens that a line does not name were inactive.

Cc1ccc(OCC(=O)OC(C)CN2CCCCC2)cc1 (stereo not given)	none
O=C(NCC(c1ccco1)N1CCN(c2ccc(F)cc2)CC1)C(=O)NC1CC1 (stereo not given)	none (no result: M18AAP inhibitor, NS3 helicase inh)
OCC(CO)(CO)N=Cc1cc(Br)ccc1O	none
Cn1c(O)c(/C=N/Nc2ccccc2)c(=O)n(C)c1=O	ALR inh 100.2
C=CCOc1ccc(CNc2ccc3[nH]c(=O)[nH]c3c2)cc1OCC	ALR inh 97.9
COc1ccc(C(=O)Nc2ccc(Cl)c(S(=O)(=O)Nc3ccccc3OC)c2)cc1	none
Cc1ccn2cc(-c3cccc(S(=O)(=O)N4CCCC4)c3)nc2c1	ALR inh 97
CCOC(=O)C1=C(CSc2nc3c(cc2C#N)CN(C)CC3)OC(N)=C(C#N)C1c1ccc(Cl)cc1 (stereo not given)	core dimer inh 57 (no result: ALR inh)
N#Cc1c(NC(=O)CSc2nnc(-c3ccco3)n2-c2ccccc2)sc2c1CCC2	core dimer inh 64
CCOc1cc(-c2cc(-c3ccccc3)nc(N)c2C#N)ccc1O	ALR inh 95
COc1ccc(N2C(=O)CC(Sc3n[nH]c(-c4ccccc4)n3)C2=O)cc1 (stereo not given)	ALR inh 99
CCOc1ccc(NC2c3ccccc3C(=O)N2Cc2ccco2)cc1 (stereo not given)	ALR inh 98.2
Cc1ccc(OCC(=O)NCc2ccccn2)cc1	none
O=C(C1=C(O)/C(=C/c2ccc(O)cc2)CCC1)C(F)(F)F	ALR inh 99
Cc1cc(Cl)ccc1OCc1nc(-c2ccc(O)cc2)n[nH]1	ALR inh 98.5
O=C(NCc1cccnc1)c1ccc(COc2ccc(Cl)cc2Cl)o1	none (no result: ALR inh)
O=C(CSC1=Nc2ccccc2C2CC=NN12)Nc1ccc(F)c(F)c1F (stereo not given)	none (no result: M18AAP inhibitor, EBNA-1 inh, NS3 helicase inh, core dimer inh)
NC(=O)c1ccsc1NC(=O)c1ccc([N+](=O)[O-])o1	none (no result: ZTA counter, M18AAP inhibitor, EBNA-1 inh, NS3 helicase inh, core dimer inh)
CCc1oc2ccccc2c1C(=O)c1cc(Br)c(O)c(Br)c1	ALR inh 98
NS(=O)(=O)c1ccc(N2N=C(c3ccccc3)CC2c2ccccc2)cc1 (stereo not given)	none
CC1CCCN(CCC(=O)c2ccc(Br)cc2)C1 (stereo not given)	ALR inh 99
CCOC(=O)C(=NC(C)CC)NNc1cccc(C(F)(F)F)c1 (stereo not given)	none (no result: ALR inh)
S=C(Nc1cccc2ccccc12)NC1CCCCC1	none
CCN(CC)C(=O)c1cc([N+](=O)[O-])cc2c1-c1ccc([N+](=O)[O-])cc1C2=C(C#N)C#N	none (no result: ALR inh)
COc1ccc(C(c2c[nH]c3ccccc23)c2c[nH]c3ccccc23)cc1O	ALR inh 88
COc1ccc(C2C(C(=O)O)c3ccccc3C(=O)N2Cc2ccco2)cc1 (stereo not given)	none
NNC(=O)c1cc2c(s1)CCCCCC2	none (no result: ALR inh)
CCCCCn1c(N2CCCC2)nc2c1c(=O)n(C)c(=O)n2C	ALR inh 98
COC(=O)/C(=N/Nc1ccccc1C)N1CCCc2ccccc21	ALR inh 98
COc1cc(C2Nn3c(nnc3-c3ccccc3OC)S2)ccc1O (stereo not given)	ALR inh 99
OCCN(CCO)CC(O)COc1ccc(Br)cc1 (stereo not given)	none
COc1ccc(NC(=O)COC(=O)CCOc2ccccc2C)cc1Cl	ALR inh 98 (no result: M18AAP inhibitor, NS3 helicase inh)
COc1ccc(C(=O)Nc2ccc(C)cc2C(=O)c2ccccc2)c(OC)c1	ALR inh 97
O=C(Oc1ccc[nH]c1=O)c1cc([N+](=O)[O-])cc([N+](=O)[O-])c1	M18AAP inhibitor 30
CCn1c2ccc(C)cc2c2nnc(NN)nc21	ALR inh 99
O=C1/C(=C/c2ccccc2Cl)SC(=S)N1CCCC(=O)N(CCO)c1ccccc1	none
COc1ccc(-c2c(C)sc(NC(=O)c3ccnn3C)c2C#N)cc1	core dimer inh 71
Cc1ccc(NNC(N)=S)cc1Cl	ALR inh 99
O=C(O)c1cc(O)ccc1-c1ccc(O)cc1	ALR inh 98
CN(c1ccccc1)c1ccc(/C=C(\CCC(=O)O)c2nc3ccccc3s2)cc1[N+](=O)[O-]	core dimer inh 60
CN1CCN(Cc2nc3ccccc3c(=O)n2Cc2nc(-c3ccc4ccccc4c3)cs2)CC1	ALR inh 98
Cc1ccc(C(O)Cn2cc([N+](=O)[O-])nc2C)cc1 (stereo not given)	none
COc1ccc(OC)c(NC(=O)CCN2CCN(c3ccccc3OC)CC2)c1	none
COC(=O)CSc1ccc2c(N)c(C(=O)OC)sc2c1	ALR inh 99.5
Cc1cc(CC(=O)O)c2oc(-c3ccoc3)cc(=O)c2c1	none (no result: M18AAP inhibitor, NS3 helicase inh)
Cc1ccc(C)n1-c1cccc(N)c1	core dimer inh 64.2
Cc1[nH]nc(Nc2ccc(O)cc2)c1[N+](=O)[O-]	M18AAP inhibitor 31, ALR inh 99
O=C(N/N=C/c1cccc(O)c1)c1cc(-c2ccc3c(c2)OCO3)n[nH]1	none
CN(C)CCNC(=O)c1ccc2c(c1)N(Cc1ccc(F)cc1)CCS2	ALR inh 99.1
CCN(CC)C(=O)CSc1ncnc2c(-c3cccs3)nsc12	core dimer inh 47
COc1cc(/C=N\N=C2/SC(CC(=O)O)C(=O)N2c2ccc(O)cc2)ccc1O (stereo not given)	ALR inh 99.5
CSc1ccccc1C(=O)Nc1ncn[nH]1	none
CCOc1ccc(S(=O)(=O)N2CCN(C(=O)CN3C(=O)NC(C)(C)C3=O)CC2)cc1	none (no result: M18AAP inhibitor, EBNA-1 inh, NS3 helicase inh, ALR inh, core dimer inh)
O=C(NNS(=O)(=O)c1ccc(Br)cc1)c1csnn1	M18AAP inhibitor 30 (no result: ZTA counter, EBNA-1 inh, ALR inh, core dimer inh)
CCCCn1c(N)c(N(CC(C)C)C(=O)CC2OC(=O)c3ccccc32)c(=O)[nH]c1=O (stereo not given)	none (no result: M18AAP inhibitor, NS3 helicase inh)
Cc1ccc(S(=O)(=O)c2c(COC(=O)c3ccccc3Cl)c(-c3ccccc3)nn2C)cc1	none
OCC1CCCN(C(=S)Nc2ccc(Nc3ccccc3)cc2)C1 (stereo not given)	ALR inh 100
CC(C)(C)CC(C)(C)Nc1c(-c2ccc(O)cc2)nc2cnccn12	ALR inh 100
Cc1cccc2nc(-c3cccnc3)c(Nc3ccccc3)n12	ALR inh 97
C=CCn1c(SCC(=O)NCc2ccco2)nc2ccccc2c1=O	none
